Compound activity deposited in PubChem by several laboratories.
Sampled rows, rich in hits. Any-hit rate of the full collection: about 2.3%.
PP1 inh – counter-screen for PP5 inhibitors: inhibitors of human PP1-alpha; P62136; purified PP1alpha, OMFP fluorescence; inhibition, % at 6.7 µM; 320,000 tested, 0.9% active; AID 2235;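 active means inhibition above the mean inhibition of all tested compounds plus 3 SD, computed separately for each screening campaign, cut at about 15% in these data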
Fh CTSL1 inh – counter-screen for PFM18AAP inhibitors: inhibitors of F. hepatica cathepsin L1; recombinant F. hepatica cathepsin L1, Z-Leu-Arg-MCA fluorescence; inhibition, % at 5.96 µM; 300,000 tested, 0.49% active; AID 1906;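 active means inhibition above the mean of all tested compounds plus 3 SD, set per screening campaign, cut at about 17% in these data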;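 further: 0% = plate median of test compound wells and 100% = 1 µM Z-Phe-Ala-diazomethylketone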
UBC13 inh – human UBC13 polyubiquitination inhibition. 330,000 tested, 0.47% active. UBC13 polyubiquitin chain formation, TR-FRET. inhibition, % at 20 µM; in the data active means inhibition above about 45%, passing the limit was not always enough
PREPL inh – human PREPL enzyme inhibition. Q4J6C6. recombinant PREPL, fluorescence polarization activity-based probe. inhibition, % at 5.96 µM. 320,000 tested, 0.68% active. AID 2751; in the data active means inhibition above about 43%;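 further: 0% = enzyme with DMSO and 100% = wells lacking enzyme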
Target sequence (Q4J6C6 whole entry, looked up): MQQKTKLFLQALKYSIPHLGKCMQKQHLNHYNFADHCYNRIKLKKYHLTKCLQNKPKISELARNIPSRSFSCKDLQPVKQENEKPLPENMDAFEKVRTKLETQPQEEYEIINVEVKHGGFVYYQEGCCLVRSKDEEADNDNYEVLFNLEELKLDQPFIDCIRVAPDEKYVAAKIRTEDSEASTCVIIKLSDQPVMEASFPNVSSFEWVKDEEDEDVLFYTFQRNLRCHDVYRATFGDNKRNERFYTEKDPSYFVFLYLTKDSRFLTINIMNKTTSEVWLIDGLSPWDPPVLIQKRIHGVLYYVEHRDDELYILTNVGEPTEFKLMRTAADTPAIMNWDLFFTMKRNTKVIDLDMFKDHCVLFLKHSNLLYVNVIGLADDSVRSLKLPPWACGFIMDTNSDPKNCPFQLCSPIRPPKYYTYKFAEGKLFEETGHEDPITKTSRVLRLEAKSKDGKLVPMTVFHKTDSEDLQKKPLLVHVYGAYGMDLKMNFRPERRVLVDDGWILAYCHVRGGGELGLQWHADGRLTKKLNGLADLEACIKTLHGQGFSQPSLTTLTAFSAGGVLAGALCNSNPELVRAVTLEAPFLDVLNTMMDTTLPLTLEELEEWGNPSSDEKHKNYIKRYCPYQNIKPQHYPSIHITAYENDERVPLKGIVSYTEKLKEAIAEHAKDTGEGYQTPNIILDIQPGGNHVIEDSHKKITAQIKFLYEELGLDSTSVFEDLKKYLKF
UCH37 inh – blocks the human deubiquitinase UCH37. Q9Y5K5. purified proteasome/UCH37, Ub-AMC cleavage fluorescence. inhibition, % (concentration not given with the values). 330,000 tested, 0.33% active. AID 588478;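 active means mean inhibition over replicate wells above about 20%, limit read from the data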;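 further: 0% = compound-free wells with enzyme and 100% = wells lacking proteasome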
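Reagent: Ub-AMC substrate; assay system: Proteasome-associated human UCH37 deubiquitinase; controls: no-proteasome and no-compound wells; read-out: % inhibition of Ub-AMC cleavage fluorescence; timing: 30 min preincubation with enzyme, 25 min cleavage at room temperature; signal: AMC fluorescence from Ub-AMC cleavage, excitation 355 nm, emission 460 nm; buffer or medium: Tris-HCl pH 7.4 plus ovalbumin, ATP-MgCl2, DTT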
PP5 inh – blocks human protein phosphatase 5 activity. P53041. purified PP5c, OMFP substrate fluorescence. inhibition, % at 6.7 µM. 320,000 tested, 0.18% active. AID 1987;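 active means inhibition above the campaign's mean inhibition across all tested compounds plus 3 SD, cut at about 9.5% in these data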;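 further: 0% = DMSO only and 100% = 100 µM cantharidin control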
PP1 inh confirm – confirmation of human PP1 phosphatase inhibitors; shares compounds with PP1 inh; purified PP1alpha, OMFP substrate fluorescence; inhibition, % at 6.7 µM; 1,900 tested, 52% active; AID 2358;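 active means mean PP1 inhibition above a set limit taken from the earlier primary screen, cut at about 15% in these data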
PP5 inh counter – PP5 phosphatase inhibition, counter-screen for PP1 inhibitors; inhibition, % at 6.7 µM; shares compounds with PP1 inh; purified PP5c, OMFP fluorescence; 1,900 tested, 4% active;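 active means mean PP5 inhibition over triplicate wells above about 9.5% taken from the earlier PP1 screen, limit read from the data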
An asterisk follows results filed as active; nt = no result given.

SMILES | PP1 inh | Fh CTSL1 inh | UBC13 inh | PREPL inh | UCH37 inh | PP5 inh | PP1 inh confirm | PP5 inh counter
CC(C)c1ccc(C2CC(=O)c3cnc(N4CCc5ccccc5C4)nc3C2)cc1 (stereo not drawn) | 4 | 5 | 4 | 6 | 1 | 2 | nt | nt
O=C(NN=Cc1cccc([N+](=O)[O-])c1)c1ccc(Br)cc1 | nt | nt | nt | nt | 0 | nt | nt | nt
Cc1ccc(C)n1-c1ccc(-n2cnnn2)cc1 | 25* | 0 | 2 | 7 | 1 | 1 | 15* | -1
C=C(C)CN(CC)c1nc(N)c2c(N)nc3c(c2c1C#N)CC(=O)N3C12CC3CC(CC(C3)C1)C2 | 19* | 4 | -42 | 28 | -66 | 3 | 15 | 7
Cc1ccc2[nH]c(C(=O)NN=Cc3ccc([N+](=O)[O-])cc3)c(C)c2c1 | nt | nt | nt | nt | 4 | nt | nt | nt
NC(=NOS(=O)(=O)c1ccc([N+](=O)[O-])cc1)c1ccncc1 | nt | nt | nt | nt | 3 | nt | nt | nt
O=C(CSc1nc2ccccc2c2nc3ccccc3n12)NCc1ccco1 | 31* | 0 | -32 | -10 | -2 | 1 | 20* | 0
CC[C@H](C)[C@@H](C(=O)NCCCCCCCCCCC(=O)N1CCN(C(=O)OC(C)(C)C)CC1)n1cc(CCCCN=C(NC(=O)OC(C)(C)C)NC(=O)OC(C)(C)C)nn1 | 19* | 9 | 71* | 18 | nt | 5 | 30* | 2
COc1ccc(NC(=O)C(=O)NN=Cc2cccnc2)c(OC)c1 | nt | nt | nt | nt | 6 | nt | nt | nt
COc1cc(/C=C2\SC(=S)N(CCCCC(=O)O)C2=O)ccc1OS(=O)(=O)c1ccc(C)cc1 | 31* | 2 | -10 | 9 | 9 | 1 | 29* | 3
CCOC(=O)NN=Cc1ccc(-c2cc(Cl)ccc2Cl)o1 | nt | nt | nt | nt | 2 | nt | nt | nt
CC1=NOC(=O)/C1=C/c1ccc(-c2ccc(Cl)cc2)o1 | 18* | -1 | -15 | -3 | 7 | 2 | 49* | -2
O=C(CNc1ccc2ccccc2c1)NN=Cc1ccncc1 | nt | nt | nt | nt | 4 | nt | nt | nt
CC(=O)NC1C(=O)N(CCN2CCOCC2)c2ccc(Br)cc21 (stereo not drawn) | 38* | -9 | -2 | -3 | nt | 4 | 38* | -2
O=c1[nH]c(/C=C/c2ccccc2Cl)nc2ccccc12 | 18* | -2 | -1 | -2 | -15 | 0 | 25* | -6
Cc1ccc(NC(=O)CN2C(=O)N/C(=C/c3ccccc3OCc3cccc(C(=O)O)c3)C2=O)cc1 | 52* | 4 | -12 | -14 | -215 | 2 | 33* | -6
CC(=NNc1cc(N2CCOCC2)nc(C)n1)c1ccc(F)cc1 | nt | nt | nt | nt | 5 | nt | nt | nt
Cc1ccc(-c2cc(-c3ccco3)c3c(N)c(C(=O)NN)oc3n2)cc1 | 18* | 4 | -41 | -2 | 5 | 3 | 13 | 6
CCOC(=O)c1c(N2C(=O)Nc3cc(Cl)c(Cl)cc3N2O)sc2c1CCCCC2 | 19* | 7 | -6 | 21 | 1 | 3 | 17* | 0
O=[N+]([O-])c1ccc(N2CCCCC2)c(Cl)c1N1CCCCC1 | 47* | -1 | 3 | 3 | 1 | 1 | -2 | -3
CC1CCc2c(sc3nc(CN4CCOCC4)nc(N4CCc5ccccc5C4)c23)C1 (stereo not drawn) | 21* | 6 | 4 | 28 | -6 | 4 | 10 | -4
Clc1ccc(OCCCCSc2ncccn2)cc1 | -5 | 1 | 6 | -2 | 2 | -1 | nt | nt
O=C(CCCn1c(=O)[nH]c2ccccc2c1=O)NCCSCc1ccccc1 | -2 | -3 | 10 | -11 | 3 | -1 | nt | nt
CCn1c(=O)c(C(=O)Nc2ncccc2O)c(O)c2ccccc21 | 14 | 4 | 1 | -6 | 9 | 1 | nt | nt
Cc1cccc(C(=O)ON=C(N)c2cccc([N+](=O)[O-])c2)c1 | nt | nt | nt | nt | 2 | nt | nt | nt
SMILES | PP1 inh | Fh CTSL1 inh | UBC13 inh | PREPL inh | UCH37 inh | PP5 inh | PP1 inh confirm | PP5 inh counter
CC(=O)NC(c1ccc(C)cc1)c1cc(Cl)c2cccnc2c1O (stereo not drawn) | nt | nt | -8 | nt | nt | nt | nt | nt
Cc1ccc(C(=O)NN=Cc2ccc(OC(=O)c3ccccc3Cl)cc2)cn1 | nt | nt | nt | nt | 2 | nt | nt | nt
O=C(C(=O)N1CCCCCC1)c1c[nH]c2ccccc12 | nt | nt | -3 | nt | 6 | nt | nt | nt
COc1cc([N+](=O)[O-])cc(/C=N\NC(=O)C2COc3ccccc3O2)c1O (stereo not drawn) | 32* | 9 | -75 | 13 | nt | 0 | 26* | -3
CCOC(=O)c1cccc(NC(=O)/C=C/c2cccc([N+](=O)[O-])c2)c1 | 0 | -2 | 4 | 21 | 2 | 4 | nt | nt
NC(=NOC(=O)c1ccccc1Cl)c1cccc([N+](=O)[O-])c1 | nt | nt | nt | nt | 3 | nt | nt | nt
COc1cc([N+](=O)[O-])cc(/C=N/NC(=O)C(O)(c2ccccc2)c2ccccc2)c1O | 20* | 3 | -28 | 11 | nt | -1 | 14 | -3
Cc1nn(C)c(C(=O)NN=Cc2ccc(C(F)(F)F)cc2)c1[N+](=O)[O-] | nt | nt | nt | nt | 0 | nt | nt | nt
CCCN(C=Nc1sc2c(c1C#N)CCCCC2)CCC | nt | nt | nt | nt | 3 | nt | nt | nt
COc1cc(C=NNC(=O)c2nnn(-c3nonc3N)c2-c2cccs2)ccc1O | nt | nt | nt | nt | -14 | nt | nt | nt
O=C(O)C1C2CCC(O2)C1C(=O)Nc1ccc(OC(F)F)cc1 (stereo not drawn) | 68* | 0 | -2 | 13 | nt | 68* | 12 | 26*
COc1cc(/C=C2\SC(=O)N(CC(=O)Nc3ccccc3F)C2=O)cc(Cl)c1O | 1 | 0 | -78 | -9 | nt | 0 | nt | nt
COc1ccc(-n2c(Cn3c(=O)sc4ccccc43)nnc2SCC(=O)N2CCCCC2)cc1 | -4 | 0 | 9 | 3 | 3 | 1 | nt | nt
N#CCC(=O)NN=Cc1cc(Br)ccc1OCc1cccc2ccccc12 | nt | nt | nt | nt | 3 | nt | nt | nt
O=C(Nc1nccs1)c1ccc(-c2ccc(Cl)cc2)o1 | 2 | 2 | 25 | -18 | -4 | 1 | nt | nt
Cc1ccccc1C(=O)Nc1ccc(C(=O)NN=Cc2ccc(O)cc2)cc1 | nt | nt | nt | nt | -8 | nt | nt | nt
COc1ccccc1Sc1nc(-c2ccccn2)ncc1OC | 44* | 7 | -9 | 39 | 5 | 4 | 46* | -6
Cc1cc(C)c2c(N)c(C(=O)NN=Cc3ccccc3)sc2n1 | nt | nt | nt | nt | -60 | nt | nt | nt
O=C(NN=Cc1ccc(Sc2ccccn2)o1)c1cccc([N+](=O)[O-])c1 | nt | nt | nt | nt | 3 | nt | nt | nt
Cc1nn(CC(C#N)=NO)c(C)[n+]1N | nt | nt | nt | nt | 2 | nt | nt | nt
